Measurements taken from ChEMBL document CHEMBL2417530, “Coumarin derivatives protect against ischemic brain injury in rats” (Eur J Med Chem, 2013).
Active and inactive are the calls of the source. The rule behind the calls is not given here.

How the values were obtained:
[1] = test system: Rattus norvegicus; assay: In vivo neuroprotective activity in Sprague-Dawley rat transient middle cerebral artery occlusion model assessed as reduction of infarct size at 6 mg/kg, iv measured 24 hrs post reperfusion by TTC staining assay relative to vehicle-treated control; format: functional; parameters: scale not given: the % may be the effect or the level left
Outline: (§1)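 Male Sprague-Dawley rats, 7 weeks, 260–280 g, under 10% chloral hydrate ip. Right MCA occluded 60 min by tip-burned 4-0 nylon thread via common carotid, then reperfused. Saline or drug given iv at reperfusion, ethanol as cosolvent. Killed 24 h later; six 2 mm slices in 1% TTC in PBS, 37 °C, 30 min. Infarct area traced as % of total area; n = 12.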

[2] = test system: Rattus norvegicus; assay: In vivo neuroprotective activity in Sprague-Dawley rat transient middle cerebral artery occlusion model assessed as suppression of neuropathological changes at 1.5 to 6 mg/kg, iv measured 24 hrs post reperfusion by uranyl acetate/lead citrate staining-based transmission electron microscopic analysis; format: functional, organism-based
Outline: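 Rats had 60 min MCAO with iv dosing (1.5-6.0 mg/kg) at reperfusion. At 24 h they were perfused with PBS, then acrolein in 2% paraformaldehyde. Tissue was postfixed in 2.5% glutaraldehyde for 2 h and 1% OsO4 for 2 h, dehydrated and Epon-embedded. Ultrathin sections were stained with uranyl acetate/lead citrate and examined by TEM at 12000×.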

[3] = AUC in Sprague-Dawley rat plasma at 2 x 10^-5 mol/kg, iv by LC-MS analysis; format: ADME, organism-based; details: 2e-05 mol/kg
Outline: (§2)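 Male Sprague-Dawley rats (260-280 g, n = 4) given a single iv dose of 6 mg/kg. Blood was taken from the jugular vein into heparin tubes under ether, and plasma was spun out and stored at -70 °C. After saline perfusion, cortex was homogenized in 2 volumes of water. Samples were precipitated with acetonitrile with internal standard added and quantified by LC-MS against a weighted linear calibration.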

[4] = test system: Rattus norvegicus; assay: In vivo neuroprotective activity in Sprague-Dawley rat transient middle cerebral artery occlusion model assessed as reduction of infarct size at 3 mg/kg, iv measured 24 hrs post reperfusion by TTC staining assay relative to vehicle-treated control; format: functional; parameters: scale not given: the % may be the effect or the level left; outline: as §1
[5] = Terminal half life in Sprague-Dawley rat cortex at 2 x 10^-5 mol/kg, iv by LC-MS analysis; format: ADME, organism-based; details: 2e-05 mol/kg, read-out: beta t1/2; outline: as §2
[6] = test system: Rattus norvegicus; assay: In vivo neuroprotective activity in Sprague-Dawley rat transient middle cerebral artery occlusion model assessed as reduction of brain-water content at 1.5 to 6 mg/kg, iv measured 24 hrs post reperfusion; format: functional, organism-based
Outline: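 Male SD rats (7 weeks, 260-280 g) had 60 min transient right MCA occlusion with a nylon filament, then reperfusion. Saline or drug (1.5, 3.0, 6.0 mg/kg) was injected iv at reperfusion. Animals without neurological deficit were replaced. At 24 h brains were oven-dried at 110 °C for 24 h, and water content was taken as (wet−dry)/wet; n = 12.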

[7] = test system: PC-12; assay: Neuroprotective activity in rat PC12 cells assessed as attenuation of oxygen-glucose deprivation-induced cellular damage at 10 uM by MTT assay relative to control; format: functional
Outline: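 PC12 cells were seeded at 5×10^3/well for 24 h. OGD insult was low-glucose medium plus 5 mM sodium dithionite for 24 h, given together with 10 µM compound. MTT (5 mg/mL) was added for 4 h and absorbance read at 570 nm. Viability was expressed as % of full-medium control; n = 3.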

[8] = Volume of distribution in Sprague-Dawley rat plasma at 2 x 10^-5 mol/kg, iv by LC-MS analysis; format: ADME, organism-based; details: 2e-05 mol/kg; outline: as §2

**Q.** Which Activity [1] does the source give for `COc1cc(O)cc2oc(=O)c(N3CCN(C)CC3)c(C)c12` here?
**A.** Its Activity is 18.89%.

**Q.** And the Activity [2]?
**A.** The Activity was “Active”.

**Q.** What about the AUC [3] of the same molecule?
**A.** Its AUC is 2870 ng·h/mL.

**Q.** What about the Activity [4] of the same molecule?
**A.** The Activity was 20.36%.

**Q.** What about the half-life [5] of the same molecule?
**A.** The half-life was 15.5 min.

**Q.** And the Activity [6]?
**A.** Its Activity is “Active”.

**Q.** And the Activity [7]?
**A.** Its Activity is 66%.

**Q.** And the Vd [8]?
**A.** The Vd was 0.084 L.
